Experimental data published in ChEMBL document CHEMBL1134666, “Design, synthesis, and biological evaluation of novel nucleoside and nucleotide analogues as agents against DNA viruses and/or retroviruses” (J Med Chem, 2001).
Values after ≈ are worked out from the molar mass of the structure shown.

Tests used:
[1] = test system: Moloney murine sarcoma virus; assay: Inhibition of virus-induced cytopathogenicity against moloney murine sarcoma virus(MSV)in CEM cells in cell protection assay; assay type: functional, organism-based; conditions: CCRF-CEM
In short: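 Cell-protection assay with Moloney murine sarcoma virus in CEM cells; inhibition of virus-induced cytopathogenicity measured and IC50 derived by linear regression from the average of duplicate determinations.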

CCRF-CEM = assay: Cellular toxic effect was determined in CEM cells; assay type: functional, cell-based; conditions: Homo sapiens
[2] = Inhibitory effects on HSV-1 induced mortality in NMRI mice upon (ip) administration at a dose of 250 mk/kg/day; assay type: functional, Human alphaherpesvirus 1
In short: (§1)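 Two-week-old NMRI mice (~7 g, 15-20 per group) were infected ip with 4 × 10⁴ units HSV-1 (KOS). Compound was given ip once daily for 6 consecutive days starting 4 h postinfection; controls received saline. Mean day of symptom onset and of death were recorded, with % symptom-free and % surviving at day 21, when the experiment ended.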

MT4 = assay: Cellular toxic effect was determined in MT-4 cells; assay type: functional, cell-based; conditions: Homo sapiens
[3] = Inhibitory effects on HSV-1 induced mortality in NMRI mice upon (ip) administration at a dose of 100 mk/kg/day; assay type: functional, Human alphaherpesvirus 1; in short: as §1
Adenosine deaminase = target: T1, Adenosine deaminase (Bos taurus, UniProt P56658); assay: Inhibitory activity against adenosine deaminase
T1 sequence (P56658 whole entry): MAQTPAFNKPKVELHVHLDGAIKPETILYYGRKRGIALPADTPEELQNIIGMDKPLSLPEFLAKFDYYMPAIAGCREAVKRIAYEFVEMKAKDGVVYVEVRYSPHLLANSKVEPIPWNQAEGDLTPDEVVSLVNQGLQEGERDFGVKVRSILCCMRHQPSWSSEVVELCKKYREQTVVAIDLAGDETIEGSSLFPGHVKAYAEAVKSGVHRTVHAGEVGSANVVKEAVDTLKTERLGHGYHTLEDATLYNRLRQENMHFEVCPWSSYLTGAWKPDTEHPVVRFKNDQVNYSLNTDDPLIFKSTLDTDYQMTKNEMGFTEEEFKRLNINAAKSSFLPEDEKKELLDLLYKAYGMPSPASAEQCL
In short: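 Calf mucosal adenosine deaminase. Ki determined by the Kaplan method, with ara-A as substrate and the test compound added to the substrate solutions.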

[4] = test system: Human immunodeficiency virus 2; assay: Inhibition of cytopathogenicity against human HIV-2(LAV-2) in MT-4 cells; assay type: functional, organism-based; conditions: Human immunodeficiency virus 2, MT4
[5] = Inhibitory effects on HSV-1 induced mortality in NMRI mice upon (ip) administration at a dose of 150 mk/kg/day; assay type: functional, Human alphaherpesvirus 1; in short: as §1
[6] = test system: Human immunodeficiency virus 1; assay: Inhibition of cytopathogenicity against human HIV-1(IIIB) in MT-4 cells; assay type: functional, organism-based; conditions: Human immunodeficiency virus 1, MT4
[7] = Inhibitory effect on HSV-1 induced mortality in NMRI mice upon (ip) administration at a dose of 250 mk/kg/day; assay type: functional, Human alphaherpesvirus 1; in short: as §1
[8] = Inhibitory effect on HSV-1 induced mortality in NMRI mice upon (ip) administration at a dose of 150 mk/kg/day; assay type: functional, Human alphaherpesvirus 1; in short: as §1
Vero [9] = assay: Maximum velocity constant of the rate of phosphorylation was determined against Vero cell thymidine kinase; assay type: functional, Chlorocebus sabaeus
Vero [10] = assay: Maximum velocity constant of the rate of phosphorylation was determined n the presence of Vero cell thymidine kinase; assay type: functional, Chlorocebus sabaeus
[11] = Inhibitory effect on HSV-1 induced mortality in NMRI mice upon (ip) administration at a dose of 100 mk/kg/day; assay type: functional, Human alphaherpesvirus 1; in short: as §1

Row | Structure (SMILES) | IC50 [1] | IC50 (CCRF-CEM) | Animal death [2] | Symptom initiation [2] | IC50 (MT4) | IC50 [4] | IC50 [6] | other results
1 | COC1=C(OC)/C(=C/COP(=O)(O)COCCn2cnc3c(N)ncnc32)OC1=O | 0.93 µg/mL (≈ 2.11 µM) | 280 µg/mL (≈ 634 µM) | >21% | >21% | 265 µg/mL (≈ 600 µM) | 1 µg/mL (≈ 2.27 µM) | 1.4 µg/mL (≈ 3.17 µM) | Animal death [3]: >21%; Symptom initiation [3]: >21%; Ki (Adenosine deaminase): > 800 µM; Animal death [5]: >21%; Symptom initiation [5]: >21%
2 | Nc1ncnc2ncn(CCOCP(=O)(O)O)c12 | 27 µg/mL (≈ 98.8 µM) | > 300 µg/mL | – | – | > 300 µg/mL | 9.1 µg/mL (≈ 33.3 µM) | 7.8 µg/mL (≈ 28.6 µM) | Animal death [7]: 20%; Symptom initiation [8]: 15%
3 | COC1=C(OC)/C(=C/COP(=O)(O)COCCn2cnc3c(O)nc(N)nc32)OC1=O | 0.02 µg/mL (≈ 0.0437 µM) | 13 µg/mL (≈ 28.4 µM) | – | – | 14 µg/mL (≈ 30.6 µM) | 7.1 µg/mL (≈ 15.5 µM) | 6 µg/mL (≈ 13.1 µM) | –
4 | Nc1ncnc2ncn(COCCO)c12 | – | – | – | – | – | – | – | Animal death [7]: >21%; Symptom initiation [7]: >21%; Animal death [8]: >21%; Relative Vmax (Vero [9]): <3
5 | Nc1ncnc2c1ncn2[C@@H]1O[C@H](COP(=O)(O)O)[C@@H](OP(=O)(O)COCCn2cnc3ncnc(N)c32)[C@H]1O | 17 µg/mL (≈ 28.2 µM) | > 300 µg/mL | >21% | >21% | 298 µg/mL (≈ 495 µM) | 6.4 µg/mL (≈ 10.6 µM) | 5.9 µg/mL (≈ 9.79 µM) | Animal death [3]: >21%; Symptom initiation [3]: 16%
6 | COC1=C(OC)/C(=C/COP(=O)(O)OC[C@H]2O[C@@H](n3cnc4c(N)ncnc43)[C@H](O)[C@@H]2OP(=O)(O)COCCn2cnc3ncnc(N)c32)OC1=O | 13 µg/mL (≈ 16.9 µM) | > 300 µg/mL | >21% | >21% | > 300 µg/mL | 4.2 µg/mL (≈ 5.45 µM) | 4.9 µg/mL (≈ 6.36 µM) | Animal death [3]: >21%; Ki (Adenosine deaminase): > 800 µM; Animal death [5]: >21%; Symptom initiation [5]: >21%
7 | Nc1ncnc2c1ncn2COCCO | – | – | – | – | – | – | – | Relative Vmax (Vero [10]): <3
8 | Nc1nc2c(ncn2COCCO)c(=O)[nH]1 [ACYCLOVIR] | – | – | >21% | >21% | – | – | – | Animal death [5]: >21%
9 | Nc1ncnc2c1ncn2CCOCP(=O)(O)O [ADEFOVIR] | 2 µg/mL (≈ 7.32 µM) | 285 µg/mL (≈ 1040 µM) | – | – | 274 µg/mL (≈ 1000 µM) | 3.8 µg/mL (≈ 13.9 µM) | 4.1 µg/mL (≈ 15 µM) | Animal death [11]: 17%; Animal death [7]: >21%; Symptom initiation [7]: >21%; Animal death [8]: >21%
10 | Nc1nc2c(ncn2CCOCP(=O)(O)O)c(=O)[nH]1 [GS-438] | 0.19 µg/mL (≈ 0.657 µM) | 12 µg/mL (≈ 41.5 µM) | – | – | 16 µg/mL (≈ 55.3 µM) | 18 µg/mL (≈ 62.2 µM) | 16 µg/mL (≈ 55.3 µM) | –
11 | Nc1ncnc2c1ncn2[C@@H]1O[C@H](CO)[C@@H](O)[C@@H]1O [VIDARABINE] | – | – | – | – | – | – | – | Relative Vmax (Vero [9]): <3
